Results gathered from unrelated publications.
Protocols differ between the studies behind these lines.
Target: Muscarinic acetylcholine receptor M4 (CHRM4, Homo sapiens, UniProt P08173)
Sequence (P08173 1-479, as in one of the studies): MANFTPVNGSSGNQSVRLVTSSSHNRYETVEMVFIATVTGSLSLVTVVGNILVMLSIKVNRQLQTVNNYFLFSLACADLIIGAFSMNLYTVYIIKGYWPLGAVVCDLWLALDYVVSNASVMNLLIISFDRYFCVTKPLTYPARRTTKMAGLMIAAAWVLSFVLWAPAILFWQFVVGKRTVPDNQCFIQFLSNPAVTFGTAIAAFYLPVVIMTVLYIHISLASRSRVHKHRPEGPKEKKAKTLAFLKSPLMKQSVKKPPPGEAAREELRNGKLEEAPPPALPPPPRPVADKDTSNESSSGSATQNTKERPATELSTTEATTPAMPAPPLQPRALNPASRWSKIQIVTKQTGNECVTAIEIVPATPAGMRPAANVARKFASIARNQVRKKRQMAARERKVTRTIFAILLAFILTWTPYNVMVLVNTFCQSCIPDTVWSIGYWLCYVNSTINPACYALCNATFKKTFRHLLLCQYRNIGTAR

SMILES	assay	conditions	inhibition [%]
O=C(Nc1cccnn1)N1CCN([C@@H]2CCOc3cc(C(F)(F)F)ccc32)CC1	cell-free assay	20 µM	15
COCc1c(-c2cc3cc(C)cc(OC)c3s2)c2c(N)ncnn2c1CN1CCNC(=O)C1	ligand displacement, radioligand	10 µM	6
C[C@H](C(=O)N[C@H]1COc2ccccc2[C@@H]1S(C)(=O)=O)c1ccc(F)cc1	cell-free assay	10 µM	6
N#CC1(c2ccccn2)CCN(Cc2cc(C(=O)O)c(=O)n3ccccc23)CC1	cell-free assay	10 µM	-2.36
c1ccc(C(NCCNC(c2ccccc2)c2ccccc2)c2ccccc2)cc1	cell-free assay	10 µM	32
Cn1cncc1[C@@](O)(COc1ccc(C#N)cc1-c1ccc(OC(F)(F)F)cc1)c1ccc(C#N)cc1	ligand displacement	10 µM	-9.7
Cc1ncc(C)n2nc(/C=C/c3nc(N4CCCC4)cc(N4CCOCC4)n3)nc12	ligand displacement	10 µM	47
CN1CC[C@@]2(C)c3cc(OC(=O)Nc4ccccc4)ccc3N(C)[C@@H]12	ligand displacement, radioligand	10 µM	0.3
